In ChEMBL document CHEMBL2163267, “Novel N-linked aminopiperidine inhibitors of bacterial topoisomerase type II with reduced pK(a): antibacterial agents with an improved safety profile” (J Med Chem, 2012):
≈ marks a conversion by molar mass, not a printed value.

Tests used:
[1] = test system: Streptococcus pneumoniae; test: Antibacterial activity against penicillin-susceptible Streptococcus pneumoniae D39 after 18 to 24 hrs by CLSI broth microdilution method; format: functional
[2] = test system: Pseudomonas aeruginosa; test: Antibacterial activity against Pseudomonas aeruginosa PAO1 after 18 to 24 hrs by CLSI broth microdilution method; format: functional
[3] = test system: Escherichia coli; test: Antibacterial activity against Escherichia coli W3110 after 18 to 24 hrs by CLSI broth microdilution method; format: functional
[4] = test system: Staphylococcus aureus; test: Antibacterial activity against methicillin-susceptible Staphylococcus aureus after 18 to 24 hrs by CLSI broth microdilution method; format: functional
[5] = target: T1, Voltage-gated inwardly rectifying potassium channel KCNH2 (Homo sapiens, UniProt Q12809); test: Inhibition of human ERG by Ionworks assay
[6] = Fraction unbound in human plasma at 10 uM by equilibrium dialysis method; format: ADME, cell-free
In short: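 Equilibrium dialysis. Compound at 10 μM in the plasma (donor) chamber against phosphate buffer, rotated at 37 °C for 16 h. Drug in the plasma and buffer samples quantified by LC-MS/MS after methanol protein precipitation with internal standard. Standard curve 10 nM to 10 μM.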

[7] = Octanol-phosphate buffer partition coefficient, log D of the compound at pH 7.4 by shake flask method; format: physicochemical
In short: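 Shake-flask partition between n-octanol and 10 mM phosphate buffer at pH 7.4. Shaken 1 h at 1200 rpm to reach equilibrium. Phases analysed by LC/UV, with MS for mass confirmation.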

[8] = Inhibition of Escherichia coli DNA topoisomerase 4 subunit ParC/DNA topoisomerase 4 subunit ParE ATPase activity after 24 hrs by malachite green staining-based colorimetric assay
[9] = Dissociation constant, pKa of the compound by pH metric assay; format: physicochemical
In short: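 pH-metric titration on an automated titrator, run in triplicate. Accuracy about 0.02 log units.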

[10] = target: T1, Voltage-gated inwardly rectifying potassium channel KCNH2; test: Displacement of [3H]-astemizole from human ERG expressed in HEK293 cells after 60 mins by liquid scintillation counter; format: cell-based
[11] = test system: Staphylococcus aureus; test: Antibacterial activity against vancomycin-resistant Staphylococcus aureus ARC 3186 after 18 to 24 hrs by CLSI broth microdilution method; format: functional
In short: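 CLSI broth microdilution in Mueller Hinton Broth 2. Inocula prepared from blood agar plates grown at 35 °C for 18–24 h. Compound in DMSO, 2% DMSO final, 11 doubling dilutions from 64 to 0.06 μg/mL. Plates read at 620 nm.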

T1 sequence (Q12809 whole entry): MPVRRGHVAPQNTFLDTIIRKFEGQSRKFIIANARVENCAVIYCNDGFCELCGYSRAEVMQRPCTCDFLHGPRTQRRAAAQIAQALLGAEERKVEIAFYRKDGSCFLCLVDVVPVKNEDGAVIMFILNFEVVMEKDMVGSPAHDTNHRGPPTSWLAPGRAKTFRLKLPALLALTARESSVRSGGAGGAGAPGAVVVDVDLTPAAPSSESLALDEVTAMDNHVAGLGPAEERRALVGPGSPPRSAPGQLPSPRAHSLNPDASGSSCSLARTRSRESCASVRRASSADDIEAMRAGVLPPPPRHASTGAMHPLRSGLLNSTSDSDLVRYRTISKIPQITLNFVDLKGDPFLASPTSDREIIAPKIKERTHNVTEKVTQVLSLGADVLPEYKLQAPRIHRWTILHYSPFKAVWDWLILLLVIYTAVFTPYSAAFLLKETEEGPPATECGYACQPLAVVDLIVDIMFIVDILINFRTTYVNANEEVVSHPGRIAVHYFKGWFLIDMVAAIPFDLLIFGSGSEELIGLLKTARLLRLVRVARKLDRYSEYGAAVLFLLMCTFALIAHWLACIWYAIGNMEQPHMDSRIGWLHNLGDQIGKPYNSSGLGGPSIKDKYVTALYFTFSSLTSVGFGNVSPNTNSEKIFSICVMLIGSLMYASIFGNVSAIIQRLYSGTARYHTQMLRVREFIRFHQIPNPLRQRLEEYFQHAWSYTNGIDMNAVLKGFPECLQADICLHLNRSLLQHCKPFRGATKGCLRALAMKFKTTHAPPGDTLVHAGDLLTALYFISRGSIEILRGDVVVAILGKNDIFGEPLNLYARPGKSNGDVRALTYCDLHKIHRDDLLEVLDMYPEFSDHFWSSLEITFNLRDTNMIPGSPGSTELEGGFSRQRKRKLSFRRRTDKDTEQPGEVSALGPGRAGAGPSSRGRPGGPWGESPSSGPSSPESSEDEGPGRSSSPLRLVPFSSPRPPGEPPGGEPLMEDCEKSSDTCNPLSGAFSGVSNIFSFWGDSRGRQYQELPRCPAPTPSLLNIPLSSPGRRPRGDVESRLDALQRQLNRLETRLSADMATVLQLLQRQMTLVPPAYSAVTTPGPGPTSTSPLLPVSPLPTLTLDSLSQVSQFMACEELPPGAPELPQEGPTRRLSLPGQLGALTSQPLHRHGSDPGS

Row | MIC [1] | MIC [2] | MIC [3] | MIC [4] | fraction unbound at 10 µM [6] | logD [7] | IC50 [8] | pKa [9] | SMILES | IC50 [5] | IC50 [10] | MIC [11]
1 | 0.13 mg/L (≈ 0.269 µM) | 8 mg/L (≈ 16.6 µM) | 0.5 mg/L (≈ 1.04 µM) | 0.03 mg/L (≈ 0.0622 µM) |  |  |  |  | COc1ccc2ncc(=O)n(CCN3CC[C@H](NCc4ccc5c(n4)NC(=O)CO5)[C@H](F)C3)c2c1 |  |  | 
2 |  | > 8 mg/L | 1 mg/L (≈ 2.17 µM) | 0.06 mg/L (≈ 0.13 µM) | 0.19 | 0.46 | 0.025 µM | 8 | N#Cc1ccc2ccc(=O)n(CCN3CC[C@H](NCc4cc5c(cn4)OCCO5)[C@H](O)C3)c2c1 | 156 µM |  | 
3 |  | > 8 mg/L | 1 mg/L (≈ 2.17 µM) | 0.06 mg/L (≈ 0.13 µM) | 0.24 | 0.45 | 0.041 µM |  | N#Cc1ccc2ccc(=O)n(CCN3CC[C@@H](NCc4cc5c(cn4)OCCO5)[C@@H](O)C3)c2c1 | 117 µM |  | 
4 |  | 2 mg/L (≈ 4.21 µM) | 0.5 mg/L (≈ 1.05 µM) | 0.25 mg/L (≈ 0.527 µM) | 0.21 | 0.11 | 0.017 µM |  | N#Cc1ccc2ccc(=O)n(CCN3CC[C@H](NCc4ccc5c(n4)NC(=O)CO5)[C@H](O)C3)c2c1 |  |  | 
5 |  | 2 mg/L (≈ 4.21 µM) | 0.5 mg/L (≈ 1.05 µM) | 0.5 mg/L (≈ 1.05 µM) | 0.18 | 0.1 | 0.015 µM |  | N#Cc1ccc2ccc(=O)n(CCN3CC[C@@H](NCc4ccc5c(n4)NC(=O)CO5)[C@@H](O)C3)c2c1 |  |  | 
6 |  | 8 mg/L (≈ 17.1 µM) | 0.5 mg/L (≈ 1.07 µM) | 0.03 mg/L (≈ 0.0642 µM) | 0.19 |  | 0.005 µM |  | COc1ccc2ncc(=O)n(CCN3CC[C@H](NCc4cc5c(cn4)OCCO5)[C@H](O)C3)c2c1 |  |  | 
7 |  | > 8 mg/L | 1 mg/L (≈ 2.14 µM) | 0.06 mg/L (≈ 0.128 µM) | 0.14 |  | 0.006 µM | 7.97 | COc1ccc2ncc(=O)n(CCN3CC[C@@H](NCc4cc5c(cn4)OCCO5)[C@@H](O)C3)c2c1 |  |  | 
8 |  | 2 mg/L (≈ 4.16 µM) | 0.25 mg/L (≈ 0.52 µM) | 0.06 mg/L (≈ 0.125 µM) | 0.14 | 0.39 | 0.017 µM |  | COc1ccc2ncc(=O)n(CCN3CC[C@H](NCc4ccc5c(n4)NC(=O)CO5)[C@H](O)C3)c2c1 | 172 µM |  | 
9 |  | 2 mg/L (≈ 4.16 µM) | 0.25 mg/L (≈ 0.52 µM) | 0.13 mg/L (≈ 0.271 µM) | 0.05 | 0.37 | 0.023 µM |  | COc1ccc2ncc(=O)n(CCN3CC[C@@H](NCc4ccc5c(n4)NC(=O)CO5)[C@@H](O)C3)c2c1 | 152 µM |  | 
10 | 0.13 mg/L (≈ 0.273 µM) | > 8 mg/L | 4 mg/L (≈ 8.41 µM) | 0.13 mg/L (≈ 0.273 µM) | 0.54 | 0.63 | 0.055 µM | 7.99 | CO[C@H]1CN(CCn2c(=O)ccc3ccc(C#N)cc32)CC[C@H]1NCc1cc2c(cn1)OCCO2 | 174 µM |  | 
11 | 0.5 mg/L (≈ 1.02 µM) | 8 mg/L (≈ 16.4 µM) | 1 mg/L (≈ 2.05 µM) | 0.13 mg/L (≈ 0.266 µM) | 0.5 | 0.32 | 0.028 µM |  | CO[C@H]1CN(CCn2c(=O)ccc3ccc(C#N)cc32)CC[C@H]1NCc1ccc2c(n1)NC(=O)CO2 |  |  | 
12 | 0.13 mg/L (≈ 0.27 µM) | > 8 mg/L | 4 mg/L (≈ 8.31 µM) | 0.06 mg/L (≈ 0.125 µM) | 0.33 | 0.9 | 0.076 µM | 8.01 | COc1ccc2ncc(=O)n(CCN3CC[C@@H](NCc4cc5c(cn4)OCCO5)[C@@H](OC)C3)c2c1 | 75 µM |  | 
13 | 0.25 mg/L (≈ 0.506 µM) | 4 mg/L (≈ 8.09 µM) | 1 mg/L (≈ 2.02 µM) | 0.06 mg/L (≈ 0.121 µM) | 0.28 |  | 0.076 µM | 8.17 | COc1ccc2ncc(=O)n(CCN3CC[C@@H](NCc4ccc5c(n4)NC(=O)CO5)[C@@H](OC)C3)c2c1 | 88 µM |  | 
14 | 0.13 mg/L (≈ 0.269 µM) | 8 mg/L (≈ 16.6 µM) | 0.5 mg/L (≈ 1.04 µM) | 0.03 mg/L (≈ 0.0622 µM) | 0.25 | 0.83 |  |  | COc1ccc2ncc(=O)n(CCN3CC[C@@H](NCc4ccc5c(n4)NC(=O)CO5)[C@@H](F)C3)c2c1 |  |  | 
15 | 0.5 mg/L (≈ 1.05 µM) | > 8 mg/L | 8 mg/L (≈ 16.8 µM) | 0.25 mg/L (≈ 0.526 µM) | 0.13 | 1.07 | 0.096 µM | 7.25 | CO[C@H]1CN(CCn2c(=O)ccc3ccc(C#N)cc32)CC[C@@H]1NCc1cc2c(cn1)OCCO2 (single isomer, unassigned; enantiomer 1) | 176 µM |  | 
16 | 0.25 mg/L (≈ 0.512 µM) | > 8 mg/L | 2 mg/L (≈ 4.09 µM) | 0.13 mg/L (≈ 0.266 µM) | 0.27 | 0.81 | 0.035 µM | 7.53 | CO[C@@H]1CN(CCn2c(=O)ccc3ccc(C#N)cc32)CC[C@H]1NCc1ccc2c(n1)NC(=O)CO2 (single isomer, unassigned; enantiomer 1) |  |  | 
17 | 0.25 mg/L (≈ 0.519 µM) | > 8 mg/L | 8 mg/L (≈ 16.6 µM) | 0.25 mg/L (≈ 0.519 µM) | 0.11 | 1.27 | 0.113 µM | 7 | COc1ccc2ncc(=O)n(CCN3CC[C@H](NCc4cc5c(cn4)OCCO5)[C@@H](OC)C3)c2c1 (single isomer, unassigned; enantiomer 1) | 93 µM |  | 
18 | 0.13 mg/L (≈ 0.263 µM) | 8 mg/L (≈ 16.2 µM) | 1 mg/L (≈ 2.02 µM) | 0.03 mg/L (≈ 0.0607 µM) | 0.18 |  | 0.045 µM | 7.45 | COc1ccc2ncc(=O)n(CCN3CC[C@@H](NCc4ccc5c(n4)NC(=O)CO5)[C@H](OC)C3)c2c1 (single isomer, unassigned; enantiomer 1) | 27 µM |  | 
19 | 0.06 mg/L (≈ 0.124 µM) | 4 mg/L (≈ 8.29 µM) | 0.5 mg/L (≈ 1.04 µM) | < 0.01 mg/L | 0.04 | 1.38 | < 0.009 µM | 6.86 | COc1ccc2ncc(=O)n(CCN3CC[C@H](NCc4ccc5c(n4)NC(=O)CO5)[C@@H](F)C3)c2c1 (single isomer, unassigned; enantiomer B) |  |  | 
20 | 0.06 mg/L (≈ 0.128 µM) | > 8 mg/L | 2 mg/L (≈ 4.28 µM) | 0.06 mg/L (≈ 0.128 µM) | 0.18 |  | 0.003 µM | 7.4 | COc1ccc2ncc(=O)n(CCN3CC[C@@H](NCc4cc5c(cn4)OCCO5)[C@H](O)C3)c2c1 (single isomer, unassigned; enantiomer B) |  |  | 
21 | 0.13 mg/L (≈ 0.277 µM) | > 8 mg/L | 8 mg/L (≈ 17 µM) | 0.06 mg/L (≈ 0.128 µM) | 0.09 | 1.68 | 0.026 µM | 6.46 | COc1ccc2ncc(=O)n(CCN3CC[C@H](NCc4cc5c(cn4)OCCO5)[C@@H](F)C3)c2c1 (single isomer, unassigned; enantiomer B) |  |  | 
22 |  |  |  |  |  |  |  |  | CN[C@H](CC(C)C)C(=O)N[C@H]1C(=O)N[C@@H](CC(N)=O)C(=O)N[C@H]2C(=O)N[C@H]3C(=O)N[C@H](C(=O)N[C@H](C(=O)O)c4cc(O)cc(O)c4-c4cc3ccc4O)[C@H](O)c3ccc(c(Cl)c3)Oc3cc2cc(c3O[C@@H]2O[C@H](CO)[C@@H](O)[C@H](O)[C@H]2O[C@H]2C[C@](C)(N)[C@H](O)[C@H](C)O2)Oc2ccc(cc2Cl)[C@H]1O [VANCOMYCIN] |  |  | > 64 mg/L

Row | SMILES | MIC [1] | MIC [2] | MIC [3] | MIC [4] | fraction unbound at 10 µM [6] | logD [7] | IC50 [8] | pKa [9] | IC50 [5] | IC50 [10] | MIC [11]
23 | N#Cc1ccc2ccc(=O)n(CCN3CC[C@@H](NCc4cc5c(cn4)OCCO5)[C@@H](F)C3)c2c1 | 0.13 mg/L (≈ 0.28 µM) | > 8 mg/L | 4 mg/L (≈ 8.63 µM) | 0.13 mg/L (≈ 0.28 µM) | 0.2 | 0.97 | 0.06 µM |  | 199 µM | > 200 µM | 
